Molecules are shown by their SMILES. Bounds are passed on as bounds.

The subject of assay [1] is Mus musculus. Put plainly: Anticonvulsant activity in ip dosed DBA/2 mouse assessed as inhibition of auditory stimulation-induced clonic seizures administered 30 mins before auditory stimulation. It is filed as functional. The settings on record: DBA/2, ip. The method in brief:
(§1)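 DBA/2 mice (8–12 g, 22–25 days old), either sex, groups of 10. Given ip in 50% DMSO/50% saline at 0.1 mL/10 g, 30 min before testing. After 60 s habituation under a dome, sound (12–16 kHz, 109 dB) applied for 60 s or until tonic extension. Latency and incidence of each seizure phase scored.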

For assay [2], the system named is Mus musculus. The assay can be described thus: Anticonvulsant activity in ip dosed DBA/2 mouse assessed as inhibition of auditory stimulation-induced tonic seizures administered 30 mins before auditory stimulation. It is filed as functional. The settings on record: DBA/2, ip. An outline of the steps: as §1
Assay [3] has as its target Glutamate receptor ionotropic, NMDA 2B (Rattus norvegicus, UniProt Q00960). The assay can be described thus: Displacement of [3H]ifenprodil from NMDA NR2B receptor in Wistar rat cerebral cortex membrane. It is filed as tissue-based.
Assay [4] addresses Glutamate receptor ionotropic, NMDA 2B (Rattus norvegicus) (UniProt Q00960). Put plainly: Displacement of [3H]ifenprodil from NMDA NR2B receptor in Wistar rat cerebral cortex membrane at 10 uM. It is filed as tissue-based. In general terms: Loss of bound radioactivity is the signal in a displacement assay; it reports binding, not function.
Assay [5] shares this target. Put plainly: Antagonist activity at NMDA NR2B receptor in Wistar rat CA1 pyramidal neurons assessed as reduction of NMDA-induced inward currents at 100 uM at holding potential of -60 mV by patch-clamp technique. It is filed as functional, cell-based. The arrangement: scale not given: the % may be the effect or the level left. The settings on record: Pyramidal neuron. An outline of the steps:
(§2)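 Rat hippocampal slices; whole-cell currents recorded from single CA1 pyramidal neurons held at -60 mV. Inward current evoked by NMDA (50 µM, 5 s) plus glycine (0.5 µM). Compound bath-perfused at 1, 10 or 100 µM for 5 min. Amplitude taken as peak minus baseline, from at least three consecutive responses in control and in compound. Sets compared by unpaired t-test; percent reduction reported as mean ± SEM.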
Background: The patch-clamp technique gives a direct electrical read-out from membranes.

Assay [6] shares this target. The assay can be described thus: Antagonist activity at NMDA NR2B receptor in Wistar rat CA1 pyramidal neurons assessed as reduction of NMDA-induced inward currents at 10 uM at holding potential of -60 mV by patch-clamp technique. The conditions noted are these: Pyramidal neuron. On the set-up: scale not given: the % may be the effect or the level left. It is filed as functional, cell-based. The method in brief: as §2

The target is the same in assay [7]. The assay can be described thus: Antagonist activity at NMDA NR2B receptor in Wistar rat CA1 pyramidal neurons assessed as reduction of NMDA-induced inward currents at 1 uM at holding potential of -60 mV by patch-clamp technique. It is filed as functional, cell-based. The arrangement: scale not given: the % may be the effect or the level left. The settings on record: Pyramidal neuron. An outline of the steps: as §2

Assay [8] shares this target. Put plainly: Antagonist activity at NMDA NR2B receptor in Wistar rat CA1 pyramidal neurons assessed as inhibition of NMDA-induced inward currents at holding potential of -60 mV by patch-clamp technique. The assay is classed as functional, cell-based. The settings on record: Pyramidal neuron. The method in brief:
as §2

Glutamate receptor ionotropic, NMDA 2B (Rattus norvegicus), sequence (Q00960 27-1482 limits assumed): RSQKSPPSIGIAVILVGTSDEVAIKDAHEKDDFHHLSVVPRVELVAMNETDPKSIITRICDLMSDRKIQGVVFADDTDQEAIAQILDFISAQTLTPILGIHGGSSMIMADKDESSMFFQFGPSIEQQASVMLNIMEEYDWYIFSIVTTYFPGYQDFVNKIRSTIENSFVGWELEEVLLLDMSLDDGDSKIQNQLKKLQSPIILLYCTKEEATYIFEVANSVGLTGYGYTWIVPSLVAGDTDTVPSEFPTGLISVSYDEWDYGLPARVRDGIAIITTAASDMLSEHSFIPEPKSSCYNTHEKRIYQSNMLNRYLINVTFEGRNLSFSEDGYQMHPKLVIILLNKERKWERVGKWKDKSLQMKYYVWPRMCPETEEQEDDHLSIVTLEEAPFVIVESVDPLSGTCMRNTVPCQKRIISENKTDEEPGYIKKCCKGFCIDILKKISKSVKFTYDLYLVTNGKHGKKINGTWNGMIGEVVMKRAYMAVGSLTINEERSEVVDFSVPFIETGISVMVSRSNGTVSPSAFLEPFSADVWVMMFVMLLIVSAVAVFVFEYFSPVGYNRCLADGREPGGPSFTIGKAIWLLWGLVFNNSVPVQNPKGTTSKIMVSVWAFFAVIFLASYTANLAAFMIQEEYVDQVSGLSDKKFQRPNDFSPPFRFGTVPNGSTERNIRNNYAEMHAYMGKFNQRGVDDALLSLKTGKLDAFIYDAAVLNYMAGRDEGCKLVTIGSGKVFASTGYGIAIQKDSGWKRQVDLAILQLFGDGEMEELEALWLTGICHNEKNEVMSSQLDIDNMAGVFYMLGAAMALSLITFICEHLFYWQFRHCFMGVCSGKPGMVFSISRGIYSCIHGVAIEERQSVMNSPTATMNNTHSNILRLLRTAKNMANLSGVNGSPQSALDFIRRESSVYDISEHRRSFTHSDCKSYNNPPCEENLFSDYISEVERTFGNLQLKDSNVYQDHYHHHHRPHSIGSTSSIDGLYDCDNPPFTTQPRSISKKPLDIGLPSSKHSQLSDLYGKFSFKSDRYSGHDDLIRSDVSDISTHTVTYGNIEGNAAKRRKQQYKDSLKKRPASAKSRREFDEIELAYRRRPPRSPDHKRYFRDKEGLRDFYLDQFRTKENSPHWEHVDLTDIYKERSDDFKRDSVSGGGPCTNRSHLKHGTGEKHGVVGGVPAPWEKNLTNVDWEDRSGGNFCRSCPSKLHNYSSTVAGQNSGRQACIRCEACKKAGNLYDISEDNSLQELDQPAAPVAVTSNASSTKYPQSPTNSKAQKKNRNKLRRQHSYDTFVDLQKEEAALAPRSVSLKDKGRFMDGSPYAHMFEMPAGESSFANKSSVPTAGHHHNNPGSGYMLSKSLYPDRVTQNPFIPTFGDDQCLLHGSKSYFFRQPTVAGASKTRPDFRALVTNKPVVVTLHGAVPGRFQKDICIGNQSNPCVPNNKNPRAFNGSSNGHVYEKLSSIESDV
Glutamate receptor ionotropic, NMDA 2B, sequence (Q00960 whole entry): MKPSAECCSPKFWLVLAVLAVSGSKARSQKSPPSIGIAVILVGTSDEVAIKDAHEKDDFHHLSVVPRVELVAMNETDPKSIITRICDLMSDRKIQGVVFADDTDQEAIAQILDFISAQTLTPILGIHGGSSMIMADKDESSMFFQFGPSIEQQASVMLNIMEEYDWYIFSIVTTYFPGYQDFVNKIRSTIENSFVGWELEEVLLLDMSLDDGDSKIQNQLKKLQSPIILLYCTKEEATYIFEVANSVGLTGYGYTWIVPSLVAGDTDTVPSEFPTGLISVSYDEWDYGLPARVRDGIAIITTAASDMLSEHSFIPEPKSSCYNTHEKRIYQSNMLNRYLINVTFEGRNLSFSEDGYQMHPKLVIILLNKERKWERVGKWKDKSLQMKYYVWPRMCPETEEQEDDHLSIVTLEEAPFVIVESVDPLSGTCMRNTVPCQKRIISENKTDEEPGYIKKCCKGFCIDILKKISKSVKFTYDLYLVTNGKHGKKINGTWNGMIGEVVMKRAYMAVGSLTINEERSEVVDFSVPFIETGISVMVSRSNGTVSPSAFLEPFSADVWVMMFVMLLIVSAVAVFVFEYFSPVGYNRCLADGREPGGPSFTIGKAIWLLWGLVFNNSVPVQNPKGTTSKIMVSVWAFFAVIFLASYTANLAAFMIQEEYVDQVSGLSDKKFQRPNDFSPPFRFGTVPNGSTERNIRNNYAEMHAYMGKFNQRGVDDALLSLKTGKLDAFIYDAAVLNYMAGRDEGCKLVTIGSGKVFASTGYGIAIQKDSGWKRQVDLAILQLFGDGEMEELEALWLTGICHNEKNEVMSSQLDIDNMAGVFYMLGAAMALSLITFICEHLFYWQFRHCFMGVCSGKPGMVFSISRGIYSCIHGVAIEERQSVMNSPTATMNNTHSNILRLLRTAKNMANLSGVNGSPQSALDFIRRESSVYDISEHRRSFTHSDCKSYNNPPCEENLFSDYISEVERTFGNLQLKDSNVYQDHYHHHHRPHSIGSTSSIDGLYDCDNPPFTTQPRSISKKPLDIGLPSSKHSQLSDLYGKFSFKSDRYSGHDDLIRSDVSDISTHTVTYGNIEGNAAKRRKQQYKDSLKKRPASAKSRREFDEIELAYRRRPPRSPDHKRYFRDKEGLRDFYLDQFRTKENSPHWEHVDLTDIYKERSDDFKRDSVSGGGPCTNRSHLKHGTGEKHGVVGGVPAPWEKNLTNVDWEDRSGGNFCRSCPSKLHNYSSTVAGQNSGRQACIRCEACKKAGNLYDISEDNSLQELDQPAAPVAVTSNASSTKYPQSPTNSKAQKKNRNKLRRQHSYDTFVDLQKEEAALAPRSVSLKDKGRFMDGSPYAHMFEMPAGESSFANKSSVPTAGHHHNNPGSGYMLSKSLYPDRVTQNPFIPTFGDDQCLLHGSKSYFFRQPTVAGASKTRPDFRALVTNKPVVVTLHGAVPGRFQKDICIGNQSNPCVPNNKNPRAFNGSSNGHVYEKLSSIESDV

With `C[C@@H](CN1CCC(Cc2ccccc2)CC1)[C@@H](O)c1ccc(O)cc1`, the 50% effective dose (ED50) (in general, the midpoint of the dose-response relation) in assay [1] was determined as 40 µmol/kg; in assay [2] it was 10.6 µmol/kg.

`O=C(C(=O)N1CCC(Cc2ccccc2)CC1)c1c[nH]c2ccc(O)cc12`: the IC50 (commonly the midpoint of a concentration-inhibition curve) in assay [3] turned out to be 2660 nM. The molecule further showed an Activity in assay [4] of 77%. Also, the ED50 in assay [1] and in assay [2] was greater than 100 µmol/kg throughout.

As for `O=C(CCc1c[nH]c2ccccc12)N1CCC(Cc2ccccc2)CC1`, the values for the ED50 in assay [1] and in assay [2] were greater than 100 µmol/kg and 57.6 µmol/kg, respectively.

With `O=C(C(=O)N1CCC(Cc2ccccc2)CC1)c1c[nH]c2ccccc12`, the Activity in assay [4] came out at 36%. Also, the ED50 was 22.4 µmol/kg in assay [1] and 0.95 µmol/kg in assay [2].

On to `O=C(CN1CCC(Cc2ccccc2)CC1)c1c[nH]c2ccc(O)cc12`, for which the Activity is 75% in assay [5]; 52% in assay [6]; 23% in assay [7]; “Dose-dependent effect” in assay [8]; 92% in assay [4]. The concentration for half-maximal inhibition (IC50) in assay [3] is 25 nM. Further, in assay [3], the Ki (usually the equilibrium dissociation constant of an inhibitor or competing ligand from its target) worked out at 23 nM. Besides, the ED50 in assay [1] turned out to be 11.5 µmol/kg; in assay [2], 6.48 µmol/kg.

Regarding `COc1ccc2[nH]cc(C(=O)C(=O)N3CCC(Cc4ccccc4)CC3)c2c1`, the median effective dose (ED50) in assay [1] was greater than 100 µmol/kg; in assay [2], 78.8 µmol/kg.

In the case of `O=C(Cc1c[nH]c2ccc(O)cc12)N1CCC(Cc2ccccc2)CC1`, the ED50 in assay [1] stood at 45.6 µmol/kg; in assay [2], 13.9 µmol/kg.

As for `COc1ccc2[nH]cc(CC(=O)N3CCC(Cc4ccccc4)CC3)c2c1`, the ED50 is 89 µmol/kg in assay [1] and 34.4 µmol/kg in assay [2].

With `O=C(C(=O)N1CCC(Cc2ccccc2)CC1)c1c[nH]c2ccc(Br)cc12`, the ED50 in assay [1] was greater than 100 µmol/kg; in assay [2] it was 47.9 µmol/kg.

Regarding `COc1ccc2[nH]cc(C(=O)CN3CCC(Cc4ccccc4)CC3)c2c1`, the 50% effective dose (ED50) in assay [1] was found to be 59.9 µmol/kg; in assay [2] it was 36.5 µmol/kg.

For the molecule `O=C(Cc1c[nH]c2ccccc12)N1CCC(Cc2ccccc2)CC1`, the values for the ED50 in assay [1] and in assay [2] were 70.3 µmol/kg and 39.2 µmol/kg, respectively.

On to `O=C(CN1CCN(Cc2ccccc2)CC1)c1c[nH]c2ccccc12`, for which the ED50 in assay [1] and in assay [2] was greater than 100 µmol/kg in each case.

Consider `O=C(CN1CCC(Cc2ccccc2)CC1)c1c[nH]c2ccccc12`, for which the IC50 in assay [3] came out at 769 nM. The molecule further showed an Activity in assay [4] of 89%. Further, the results for the ED50 in assay [1] and in assay [2] were 22.4 µmol/kg and 8.71 µmol/kg, respectively.

As for `O=C(CN1CCC(Cc2ccccc2)CC1)c1c[nH]c2ncccc12`, the ED50 in assay [1] stood at 88.5 µmol/kg; in assay [2] it was 32.5 µmol/kg.

Consider `O=C(Cc1c[nH]c2ccc(Br)cc12)N1CCC(Cc2ccccc2)CC1`, for which the ED50 amounted to 27.3 µmol/kg in assay [1] and 5.42 µmol/kg in assay [2].

For `O=C(CN1CCC(Cc2ccccc2)CC1)c1c[nH]c2ccc(Br)cc12`, the median effective dose (ED50) in assay [1] was 84.9 µmol/kg; in assay [2], 49.7 µmol/kg.
